Source: PubChem BioAssay
bCat nuc transl = modulators of beta-catenin nuclear translocation, primary screen, imaging, HeLa cells, immunofluorescence, high-content; AID 1665, 2009; nuclear translocation activity, % at 5 µM; hit rate 0.3% among 190,000;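 active = nuclear translocation activity above 50% at 5 µM, with a well cell count of 50 or more; inconclusive = wells under 50 cells across six images, flagged as toxic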;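 note: per-cell ratio of nuclear to cytoplasmic median beta-catenin stain intensity; plate controls were DMSO negative control for no effect and GSK-3 inhibitor IX positive control for full effect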
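Signal – beta-catenin immunofluorescence imaging with DAPI · Test system – human HeLa cell line · Dosing – 5 µM primary single dose, 0.1% DMSO, 0.02–20 µM confirmation series · Measure – % activation, nuclear-to-cytoplasmic median beta-catenin signal ratio per cell · Incubation – 24 h compound exposure at 37°C, 5% CO2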
ROMK mod = ROMK potassium channel modulators, primary screen, cell-based, thallium flux, MLSMR library; ATP-sensitive inward rectifier potassium channel 1 (Homo sapiens), P48048; Tet-inducible ROMK, thallium flux fluorescence; actives lie on both sides; B-score at 10 µM; hit rate 2% among 130,000; AID 1918, 2009;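 active = signal ratio slope over the read window, or its plate-corrected B-score, at least 3 SD from the plate mean, either direction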;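 note: B-score of the F/F0 ratio slope over 7 to 12 s after thallium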
MT stabilize HCS = microtubule stabilizers in HeLa cells, primary screen, imaging, high-content imaging | % tubulin-high responders, % at 10 µM | hit rate 0.83% among 200,000 | HeLa tubulin immunostaining HCS, 24 h; share of cells brighter than vehicle mean+2SD | AID 2205, 2009;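 active = plate Z-score above 3 for both tubulin-high and condensed-nucleus cell shares, with cell loss under 80%, at 10 µM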;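 note: anti alpha tubulin signal scored within the nucleus-defined area of each cell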
Redox H2O2 prof = compounds producing H2O2 with reducing agent – biochemical, NIH compound library profiling, artefact control for MLSCN library redox annotation, primary screen. DTT-dependent redox cycling H2O2, phenol red/HRP absorbance; 100% = 100 µM peroxide control, 0% = buffer. activation, % at 10 µM. AID 878, 2007. hit rate 0.03% among 200,000;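 active = activation of at least 50% relative to the plate's high and low controls in the primary single-dose screen; inactive = activation below 50%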;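 note: compound incubated with DTT at 0.8 mM final as the reducing agent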
Cl transport mod = KCC2 cotransporter modulators, thallium flux, primary screen, cell-based, HEK293 KCC2, FluoZin-2 fluorescence, MLSMR; Solute carrier family 12 member 5 (Homo sapiens), Q9H2X9; KCC2 cells, thallium flux FluoZin-2 fluorescence; B-score of Tl+ flux slope (higher = more flux/activation; lower = inhibition) at 10 µM; hit rate 2.2% among 190,000;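 active = thallium flux slope and its plate-corrected score both differing from the plate sample mean at a set confidence after two filtering rounds, in either direction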;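 note: slope of fluorescence scaled to starting intensity during 10 to 20 s after thallium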
Target sequence (Q9H2X9 whole entry, looked up): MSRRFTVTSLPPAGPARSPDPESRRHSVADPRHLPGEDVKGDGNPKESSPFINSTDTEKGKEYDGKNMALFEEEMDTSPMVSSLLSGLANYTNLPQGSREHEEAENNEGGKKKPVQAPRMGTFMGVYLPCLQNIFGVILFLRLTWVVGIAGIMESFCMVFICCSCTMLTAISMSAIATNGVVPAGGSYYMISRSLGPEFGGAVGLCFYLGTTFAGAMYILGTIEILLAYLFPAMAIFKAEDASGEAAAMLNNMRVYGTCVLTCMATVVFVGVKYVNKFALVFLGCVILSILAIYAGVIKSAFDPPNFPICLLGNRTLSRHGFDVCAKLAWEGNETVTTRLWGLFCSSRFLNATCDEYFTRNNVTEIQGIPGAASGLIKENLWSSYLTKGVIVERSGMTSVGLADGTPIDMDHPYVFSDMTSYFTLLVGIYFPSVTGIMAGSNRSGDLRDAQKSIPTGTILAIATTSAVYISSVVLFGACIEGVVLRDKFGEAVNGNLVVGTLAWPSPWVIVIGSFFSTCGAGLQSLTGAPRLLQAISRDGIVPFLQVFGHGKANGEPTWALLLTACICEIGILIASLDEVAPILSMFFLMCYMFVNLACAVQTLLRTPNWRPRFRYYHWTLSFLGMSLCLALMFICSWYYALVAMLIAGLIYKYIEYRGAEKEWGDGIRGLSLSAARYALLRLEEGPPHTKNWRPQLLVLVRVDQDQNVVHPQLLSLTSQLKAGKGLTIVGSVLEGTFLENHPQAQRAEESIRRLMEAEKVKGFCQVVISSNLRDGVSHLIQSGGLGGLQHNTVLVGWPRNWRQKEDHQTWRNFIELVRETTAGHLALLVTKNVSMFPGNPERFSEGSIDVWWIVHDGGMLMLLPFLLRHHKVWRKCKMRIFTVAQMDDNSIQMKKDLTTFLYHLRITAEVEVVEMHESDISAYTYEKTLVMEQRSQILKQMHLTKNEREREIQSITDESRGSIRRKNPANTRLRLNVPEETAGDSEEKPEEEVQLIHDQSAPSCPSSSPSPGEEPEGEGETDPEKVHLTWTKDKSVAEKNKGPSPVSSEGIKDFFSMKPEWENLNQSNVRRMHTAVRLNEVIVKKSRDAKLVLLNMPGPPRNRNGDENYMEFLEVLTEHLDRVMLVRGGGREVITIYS
KCC2 secondary = KCC2 modulators in sodium-free buffer, confirmation, cell-based, HEK293 KCC2, thallium flux, secondary assay | AID 1713, 2009 | FluoZin2 fluorescence; hits give high values | normalised thallium flux (F/F0 slope) at 10 µM | shares compounds with Cl transport mod | hit rate 15% among 3,700;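 active = thallium flux slope above the same plate's solvent-only control mean plus 3 SD; inconclusive = the two replicate wells disagree; inactive = no significant difference from solvent-only control wells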
KCC2 bumet counter = thallium flux persisting under bumetanide in KCC2 cells, confirmation, counter-screen for KCC2 modulator project, cell-based, HEK293 KCC2, FluoZin2, secondary assay 3; shares compounds with Cl transport mod; AID 1714, 2009; hit rate 49% among 3,700; normalized thallium flux at 10 µM; HEK293-KCC2 + bumetanide/ouabain; hits give high values;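 active = thallium entry rate above the same plate's blocked-transporter control wells by more than 3 SD; inconclusive = the two repeat wells disagree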;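 note: raw slope of fluorescence over initial fluorescence between 10 and 20 s after thallium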
KCC2 secondary2 = KCC2 modulators without ouabain present, confirmation, cell-based, HEK293 KCC2, thallium flux, FluoZin2, secondary assay 2; shares compounds with Cl transport mod; thallium flux FluoZin2 fluorescence; actives lie on both sides; F/F0 rise rate, 10–20 s post-thallium; normalized thallium flux at 10 µM; hit rate 23% among 3,700;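 active = thallium flux slope more than 3 SD above or below the plate's solvent-only control mean, mostly below; inconclusive = the two repeat wells disagreed; inactive = no significant shift from solvent-only controls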;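 note: raw slope with 0.1% DMSO as baseline and bumetanide as block control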
HEK counter1 = thallium flux modulation in parental HEK cells, confirmation, counter-screen for KCC2 modulator project, cell-based, counterscreen 1. shares compounds with Cl transport mod. HEK293 parental cells, thallium flux FluoZin2, ouabain; baseline-ratio fluorescence slope, 10–20 s after thallium. AID 1716, 2009. hit rate 46% among 3,700. thallium flux rate (normalised fluorescence) at 10 µM;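 active = thallium flux rate significantly above the same plate's solvent-only control wells, beyond their mean plus 3 SD; inconclusive = the two replicate wells gave conflicting results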
KCC2 retest ouab = KCC2 inhibitors and activators, ouabain retest, confirmation, HEK-KCC2 cells. hit rate 48% among 3,700. HEK293-KCC2, thallium flux FluoZin2 fluorescence; bidirectional: low = inhibitor, high = activator. raw Tl+ flux slope (below DMSO = inhibition, above = activation) at 10 µM. shares compounds with Cl transport mod. AID 1717, 2009;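 active = thallium flux slope beyond 3 SD from same-plate DMSO control mean in most replicates, usually higher, sometimes lower; inconclusive = repeat tests gave conflicting results; inactive = no significant difference from controls in most replicates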;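 note: slope of initial-normalized fluorescence between seconds 10 and 20 after thallium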
HEK293 Tl flux2 = native HEK Tl+ uptake effects, second counter-screen – HEK cells, counterscreen 2, counter-screen for KCC2 modulator project, confirmation; shares compounds with Cl transport mod; HEK293 parental, thallium flux FluoZin-2 fluorescence slope; thallium flux slope at 10 µM; hit rate 33% among 3,700; AID 1718, 2009;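 active = thallium flux slope above the same plate's solvent-control mean plus 3 SD in both duplicate wells; inconclusive = duplicate wells that disagreed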;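 note: run without ouabain in cells lacking the KCC2 cotransporter; slope of fluorescence scaled to its starting value between 10 and 20 s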
Active calls of the source: *; ? = inconclusive; nt = not tested or not shown. In the library only some 3.7% were active in any assay of this set; here they are far more common.

SMILES | bCat nuc transl | ROMK mod | MT stabilize HCS | Redox H2O2 prof | Cl transport mod | KCC2 secondary | KCC2 bumet counter | KCC2 secondary2 | HEK counter1 | KCC2 retest ouab | HEK293 Tl flux2
O=C(CCc1ccccc1)NC(=S)Nc1cccc(Br)c1 | nt | 0.91 | 3 | 0 | 4.8* | 0.0082 | 0.011* | 0.029 | 0.0086* | ? | 0.0096
COc1cccc(CNS(=O)(=O)c2cn(C)cn2)c1 | 0 | 0.64 | 5 | 1 | 7.2* | 0.0062 | 0.0046 | 0.033 | 0.0076 | 0.019 | 0.011
Cc1ccc(NC(=S)N/N=C2\CCCCC2C)cc1 (stereo not drawn) | -1 | -0.72 | 4 | -2 | 6.9* | 0.0059 | 0.032* | 0.039* | 0.02* | 0.033* | 0.022*
CCCn1c(=S)[nH]c2cc(Cl)ccc21 | 0 | nt | nt | nt | 55* | 0.042* | 0.088* | 0.049* | 0.047* | 0.051* | 0.045*
Cn1c(SCC(=O)NCc2ccccc2)nc2ccccc21 | 2 | -0.47 | 9 | 0 | -0.62 | ? | 0.0041 | 0.03 | 0.0074 | 0.019 | 0.0098
COc1ccc(CSc2nc(C)cc(C)c2S(C)(=O)=O)cc1 | 0 | 1.1 | 4 | -1 | -2.9 | nt | nt | nt | nt | nt | nt
CCC1CCC2(CC1)NC(CO)(CO)CO2 (stereo not drawn) | 2 | 0.42 | 3 | 1 | 5* | 0.008 | 0.0049 | 0.028 | 0.008 | 0.019 | 0.011*
O=C(O)CSc1nc2c(cnn2-c2ccccc2)c(=O)n1-c1ccc(Br)cc1 | nt | 1.7 | 4 | -1 | -5.6* | 0.0055 | 0.0045 | 0.022* | ? | 0.011* | 0.0097
CCN(CC)c1ccc(S(=O)(=O)N2CCOCC2)cc1NC(=O)CNCc1ccccc1 | 0 | nt | nt | nt | -5.6* | 0.0068 | 0.005 | 0.029 | 0.0062 | ? | 0.0093
Cc1ccc(S(N)(=O)=O)cc1NC(=O)/C=C/c1ccc2c(c1)OCO2 | 1 | -1.1 | 2 | 0 | -1.8 | nt | nt | nt | nt | nt | nt
CCOc1ccc(-c2nc(C#N)c(N3CCN(Cc4ccccc4)CC3)o2)cc1 | nt | nt | 8 | -2 | -4.3* | 0.0078 | 0.0066 | 0.027 | 0.0071 | 0.023* | 0.01
CCC(C)N(C)C1CCN(C(=S)Nc2cccc(SC)c2)CC1 (stereo not drawn) | 0 | 0.62 | 5 | 0 | 0.21 | nt | nt | nt | nt | nt | nt
COc1ccc(C(=O)Nc2cc(C(C)=O)c(C)oc2=O)cc1 | -1 | 0.9 | 7 | -2 | 0.78 | nt | nt | nt | nt | nt | nt
Cc1ccc(C2(c3noc(CN(C)Cc4cccnc4)n3)CCCC2)cc1 | 1 | -0.12 | 3 | -1 | nt | nt | nt | nt | nt | nt | nt
O=c1c2cc(Br)ccc2nc(-c2ccc([N+](=O)[O-])cc2)n1O | -2 | 1.1 | 1 | 0 | 72* | 0.05* | 0.11* | 0.058* | 0.053* | 0.069* | 0.027*
Cc1ccc2nc(C)cc(C(=O)Nc3nccs3)c2c1 | 0 | -0.11 | 1 | -1 | -1.8 | nt | nt | nt | nt | nt | nt
C[N+]1=C(/C=C/Nc2ccccc2Cl)C(C)(C)c2ccccc21 | 0 | nt | 5 | 0 | -2.3 | nt | nt | nt | nt | nt | nt
CCOC(=O)c1c(C)c(C(=O)Nc2ccc3c(c2)OCO3)c(C)n1C | 0 | 0.63 | 3 | 0 | nt | nt | nt | nt | nt | nt | nt
c1ccc(Cc2nn3c(Cn4nnc5ccccc54)nnc3s2)cc1 | -5 | -0.28 | 4 | 3 | -1.6 | nt | nt | nt | nt | nt | nt
Cc1ccsc1CNC12CC3CC(CC(C3)C1)C2 | 1 | -0.28 | 2 | -1 | -0.61 | nt | nt | nt | nt | nt | nt
COc1cc(/C=C/C(=O)OCC(=O)c2c[nH]c3ccccc23)ccc1OC(F)F | -1 | nt | 6 | 0 | 0.49 | nt | nt | nt | nt | nt | nt
Cc1cccc(N2CCN(C(=O)c3ccc4c(c3)OCCO4)CC2)c1C | 20 | 2.5 | 11 | -1 | -0.17 | nt | nt | nt | nt | nt | nt
NC(=O)C1(N2CCCCC2)CCN(C(=S)Nc2ccc(S(N)(=O)=O)cc2)CC1 | -1 | 0.05 | 3 | -1 | 1.1 | nt | nt | nt | nt | nt | nt
Cc1ccnc2nc(C(=O)OCC(=O)NC(=O)NCc3ccco3)nn12 | -2 | 0.32 | 3 | -2 | 0.4 | nt | nt | nt | nt | nt | nt
N#C/C(=C(/O)COc1ccccc1)c1nc2ccccc2s1 | -2 | 0.029 | 6 | -2 | -5.4* | ? | 0.0046 | 0.022* | 0.0077 | 0.017 | 0.01
SMILES | bCat nuc transl | ROMK mod | MT stabilize HCS | Redox H2O2 prof | Cl transport mod | KCC2 secondary | KCC2 bumet counter | KCC2 secondary2 | HEK counter1 | KCC2 retest ouab | HEK293 Tl flux2
CC(OC(=O)C1=Cc2ccccc2OC1)C(=O)NC1CCCC1 (stereo not drawn) | -3 | nt | 1 | 2 | nt | nt | nt | nt | nt | nt | nt
COc1ccc(NCC(=O)N/N=C(\C)c2cc3ccccc3o2)cc1 | 0 | -0.51 | 2 | -1 | 0.3 | nt | nt | nt | nt | nt | nt
Cc1ccccc1CCN(C(=O)Cn1nnc2ccccc21)C(C(=O)NCC1CCCO1)c1nc2ccccc2n1C (stereo not drawn) | -2 | -0.41 | 3 | 0 | 0.045 | nt | nt | nt | nt | nt | nt
O=C(CSc1nnc(Cc2ccccc2)o1)N1CCCc2ccccc21 | -3 | -0.61 | 8 | -1 | -6.1* | 0.0056 | 0.0038 | 0.021* | 0.0068 | 0.012* | ?
O=C(N/N=C/c1ccccn1)c1cc(-c2ccc(Cl)cc2)nc2ccccc12 | -4 | 0.9 | 8 | 1 | 7.5* | ? | 0.042* | 0.033 | 0.018* | 0.027 | ?
O=C(Nc1ccccc1Br)C(=O)N1CCCC1 | 0 | nt | 2 | 0 | -0.38 | nt | nt | nt | nt | nt | nt
O=C(NC(=S)N1CCCCC1)c1csc([N+](=O)[O-])c1 | 0 | nt | nt | nt | 24* | 0.022* | 0.032* | 0.035 | 0.017* | ? | 0.013*
